Screening results (PubChem)
Shown are actives, neighbours in structure and some others; about 2.5% of the full set was active somewhere.
TRPN1 ag: activates the zebrafish TRPN1 channel; HEK293 zebrafish TRPN1-YFP, Fluo-8 calcium fluorescence; 100% = response to 87 µM carbachol; activation, % at 3 µM; 220,000 compounds, 0.18% hits;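 active means activation above its plate's cutoff, the mean activation of test wells on that plate plus 3 SD, cut at about 19% in these data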
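Material: zebrafish TRPN1-YFP in HEK293 cells; Doses: single test compound dose, 3 µM nominal, 0.3% DMSO; Timing: dye loading 1 h at 37 °C, then 30 min room temperature; Technique: intracellular calcium fluorescence with Fluo-8; Benchmarks: high carbachol 87 µM, low DMSO alone.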
TRPML3 agonist: agonists of human TRPML3 channel. HEK293 TRPML3-YFP, Fluo-8 calcium fluorescence; 100% = the carbachol control signal. 220,000 compounds, 0.29% hits. AID 1448. activation, % at 3 µM;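 active means activation above its plate's cutoff, the mean activation of the plate's test wells plus 3 SD, cut at about 12% in these data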
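Material: TRPML3-YFP stable HEK293 cells | Dosing: One concentration, 3 µM nominal, 0.3% DMSO | Timing: 125 s total fluorescence read per well | Technique: Fluo-8 calcium dye fluorescence, ex 470-495, em 515-575 nm | Measure: Percent activation from peak-to-basal fluorescence ratio, scaled between DMSO and carbachol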
OX1R antag-1: human HCRTR1 antagonism; O43613; CHO/OX1R cells, Fluo-8 calcium fluorescence, orexin A; inhibition, % at 5 µM; 330,000 compounds, 0.43% hits; AID 434989;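 active means inhibition above its plate's threshold, mean inhibition of all tested compounds on the plate plus 3 SD, cut at about 37% in these data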
Target sequence (O43613 whole entry, looked up): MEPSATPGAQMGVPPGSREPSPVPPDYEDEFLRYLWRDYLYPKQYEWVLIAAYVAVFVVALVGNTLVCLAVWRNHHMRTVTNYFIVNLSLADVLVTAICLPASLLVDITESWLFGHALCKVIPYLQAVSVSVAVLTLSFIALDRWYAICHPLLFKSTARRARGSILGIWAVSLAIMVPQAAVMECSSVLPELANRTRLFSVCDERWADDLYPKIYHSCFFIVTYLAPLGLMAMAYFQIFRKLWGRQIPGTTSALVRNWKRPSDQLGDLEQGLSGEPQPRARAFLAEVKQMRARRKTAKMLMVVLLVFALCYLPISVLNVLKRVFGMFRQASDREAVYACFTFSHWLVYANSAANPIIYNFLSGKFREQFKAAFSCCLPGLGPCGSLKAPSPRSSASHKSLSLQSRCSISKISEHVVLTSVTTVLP
OX1R antag-2: OX1R (human) antagonism. O43613. inhibition, % at 6.6 µM. 330,000 compounds, 1.8% hits. OX1R-expressing cells, FRET antagonist read-out; in the data active means inhibition mostly above about 38%, no sharp cut-off; inactive means mostly below about 40%
CHO parental Ca: counter-screen for OX1R antagonists: effect in parental CHO cells. parental CHO-K1, ATP-induced calcium, Fluo-8 fluorescence. inhibition, % at 5.6 µM. 330,000 compounds, 0.63% hits. AID 463079;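 active means inhibition above that plate's mean sample inhibition plus 3 SD, cut at about 26% in these data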
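Test system: untransfected parental CHO cell line; also added: ATP stimulus; dosing: 5.6 µM, single dose; signal: calcium-sensitive Fluo-8 fluorescence; measure: percent inhibition of ATP-evoked calcium rise, normalized to controls; benchmarks: low control ATP plus DMSO, high control DMSO only; replication: one well per compound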
OX1R HTRF conf: confirmation of human orexin 1 receptor antagonists, HTRF format; shares compounds with OX1R antag-2; OX1R-expressing cells, HTRF antagonist assay; inhibition, % at 6.6 µM; 1,800 compounds, 49% hits; in the data active means inhibition above about 55%;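 further: CHO cells expressing OX1R stimulated with orexin A at about EC80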
CHO-K1 HTRF cnt: signal in parental CHO-K1 cells, OX1R antagonist counter-screen. shares compounds with OX1R antag-2. HTRF counterscreen. inhibition, % at 6.6 µM. 1,800 compounds, 48% hits. AID 493232; in the data active means inhibition above about 17%
Of the large screens only hits and unclear results are named; the others gave an inactive call (follow-up assays come after a bar, where shown).

O=S(=O)(c1cccc2nsnc12)N1CCOCC1	OX1R antag-2 92 | OX1R HTRF conf inactive | CHO-K1 HTRF cnt 38
Cc1ccc(-c2nn(C)c(=O)c3ccccc23)cc1CN1CCCCC1	none
O=C1/C(=C/c2ccccc2)CCCc2ccccc21	none
CCN1C(=O)/C(=C/c2cc(C)n(C)c2C)SC1=Nc1ccc(OC)cc1	OX1R antag-2 127 | OX1R HTRF conf inactive | CHO-K1 HTRF cnt inactive
Nc1nc(SCC(=O)Nc2cccc(S(=O)(=O)N3CCCCCC3)c2)n[nH]1	OX1R antag-2 89 | OX1R HTRF conf inactive | CHO-K1 HTRF cnt inactive
CN(C)S(=O)(=O)N1CCC(n2nccc2NC(=O)CCCc2ccccc2)CC1	none (no result: TRPN1 ag, TRPML3 agonist)
CCOC(=O)c1ccc2[nH]c(C)c(C)c2c1	OX1R antag-2 93 | OX1R HTRF conf 66 | CHO-K1 HTRF cnt inactive
CC(=O)c1ccc(Nc2ccc([N+](=O)[O-])c3nonc23)cc1	OX1R antag-2 78 (no result: TRPN1 ag, TRPML3 agonist) | OX1R HTRF conf inactive | CHO-K1 HTRF cnt 39
N/C(=N/S(=O)(=O)c1ccccc1)c1cccc([N+](=O)[O-])c1	OX1R antag-2 90 | OX1R HTRF conf inactive | CHO-K1 HTRF cnt 21
CCN(CC)CCNC(=O)c1ccc(CS(=O)(=O)c2ccccc2C)o1	none (no result: TRPN1 ag, TRPML3 agonist)
COc1cc(/C=C/c2sc3ccccc3[n+]2CCCS(=O)(=O)[O-])ccc1O	OX1R antag-2 86 | OX1R HTRF conf 59 | CHO-K1 HTRF cnt 99
Cc1cc(C(=O)NC2CCCc3c2cnn3-c2cccc(C)c2C)no1 (stereo not given)	none (no result: TRPN1 ag, TRPML3 agonist)
COc1ccc(C(C(=O)NC2CCCCC2)N2CCC3(CC2)OCCO3)cc1 (stereo not given)	OX1R antag-2 89 | OX1R HTRF conf inactive | CHO-K1 HTRF cnt inactive
CCN1CCN(C(=O)c2cc(COc3ccc4ncccc4c3)on2)CC1	none
CCOC(=O)[C@@H]1[C@H]2COc3cc(OC)ccc3[C@@H]2N2C(=O)N(c3ccc(F)cc3)C(=O)[C@@]12C	none (no result: TRPN1 ag, TRPML3 agonist)
COC(=O)c1c(NC(=O)c2ccccc2)sc(C(N)=O)c1C	OX1R antag-2 95 | OX1R HTRF conf inactive | CHO-K1 HTRF cnt inactive
CCN(CC)c1ccc(S(=O)(=O)N2CCOCC2)cc1NC(=O)CSC(=S)N1CCCC1	none (no result: TRPN1 ag, TRPML3 agonist)
O=C(NC(=S)Nc1cccc2cccnc12)c1cccs1	OX1R antag-2 95 | OX1R HTRF conf 93 | CHO-K1 HTRF cnt inactive
CCOc1ccc(C(C(=O)NC2CCCC2)N(C(=O)CNC(=O)c2ccco2)c2cccnc2)cc1 (stereo not given)	none (no result: TRPN1 ag, TRPML3 agonist)
CCOC(=O)C1CCN(C(=O)C2CCN(C(=O)c3ccc([N+](=O)[O-])cc3)CC2)CC1	OX1R antag-2 81 (no result: TRPN1 ag, TRPML3 agonist) | OX1R HTRF conf inactive | CHO-K1 HTRF cnt 26
Cc1cc(C#N)c(C)c(SCc2[nH]nc3c2C(c2ccccc2)C(C#N)=C(N)O3)n1 (stereo not given)	none
N/C(=N\OC(=O)c1cccc([N+](=O)[O-])c1)c1ccccn1	OX1R antag-2 97 | OX1R HTRF conf inactive | CHO-K1 HTRF cnt 38
COc1ccc(-c2nn3c(-c4ccccc4)nnc3s2)cc1	OX1R antag-2 87 | OX1R HTRF conf 88 | CHO-K1 HTRF cnt inactive
COc1ccc(C2=Nn3c(nnc3-c3cc(C)[nH]n3)SC2)cc1	none
O=C(CCl)N1CCCC1c1ccc2c(c1)OCCO2 (stereo not given)	none (no result: TRPN1 ag, TRPML3 agonist)
Fc1ccc(NC(=S)Nc2cccnc2)c(Cl)c1	OX1R antag-2 98 | OX1R HTRF conf inactive | CHO-K1 HTRF cnt inactive
CCC(=O)OCCNc1cc(SCCC(=O)OC)c2nonc2c1[N+](=O)[O-]	OX1R antag-2 84 | OX1R HTRF conf 59 | CHO-K1 HTRF cnt 78
Cc1cc(C)c(NC(=O)C2CCCN2CCOC(=O)c2cccc([N+](=O)[O-])c2)c(C)c1 (stereo not given)	OX1R antag-2 97 | OX1R HTRF conf 70 | CHO-K1 HTRF cnt inactive
Cc1ccc(-c2nnc(SCC#CCOC(=O)c3cccs3)o2)cc1	none
CNS(=O)(=O)c1cc2c3c(cccc3c1)C(=O)NC2=O	OX1R antag-2 130 | OX1R HTRF conf inactive | CHO-K1 HTRF cnt 78
O=C(Nc1cccc(Cl)c1)c1cccnn1	none (no result: TRPN1 ag, TRPML3 agonist)
NS(=O)(=O)c1ccc(Nc2ccc([N+](=O)[O-])c3nonc23)cc1	OX1R antag-2 132 | OX1R HTRF conf inactive | CHO-K1 HTRF cnt 63
CC1CCCC/C1=N\Nc1ccc(S(N)(=O)=O)cc1[N+](=O)[O-] (stereo not given)	OX1R antag-2 116 | OX1R HTRF conf inactive | CHO-K1 HTRF cnt 26
COc1ccc(C(C)C)cc1S(=O)(=O)N1CCC(C(=O)NCC2CCCO2)CC1 (stereo not given)	none (no result: TRPN1 ag, TRPML3 agonist)
CCOC(=O)N1CCN(C(=O)c2ccc3c(c2)N(Cc2ccccc2)CCS3)CC1	none (no result: TRPN1 ag, TRPML3 agonist)
CC(=O)c1cccc(N=c2scc(-c3ccc(S(=O)(=O)N4CCOCC4)cc3)n2CCO)c1	none
Cc1cc(S(=O)(=O)NC(C)C)ccc1OCC(=O)NCc1ccccc1	none
CCOC(=O)Cc1csc(NC(=O)CSc2ncnc3c2cnn3-c2ccc(OC)cc2)n1	OX1R antag-2 80 | OX1R HTRF conf inactive | CHO-K1 HTRF cnt inactive
CC(OC(=O)c1ccco1)C(=O)Nc1ccc(C(F)(F)F)cc1 (stereo not given)	none (no result: TRPN1 ag, TRPML3 agonist)
COc1ccc(NC(=O)COC(=O)CCc2ccc(S(=O)(=O)N3CCOCC3)cc2)cc1Cl	none (no result: TRPN1 ag, TRPML3 agonist)
CCOC(=O)CN1C(=O)S/C(=C/c2ccc(C)o2)C1=O	none (no result: TRPN1 ag, TRPML3 agonist)
Cc1ccc(CS(=O)(=O)c2ccc(C(=O)N3CCN(c4ccccn4)CC3)cc2[N+](=O)[O-])cc1	none
COCCNC(=O)C(c1ccc(Cl)cc1)N(Cc1ccco1)C(=O)CCC(=O)Nc1ccccn1 (stereo not given)	OX1R antag-2 82 (no result: TRPN1 ag, TRPML3 agonist) | OX1R HTRF conf 58 | CHO-K1 HTRF cnt inactive
CCOC(=O)c1c(N)n(CCOC(=O)c2cccs2)c2nc3ccccc3nc12	OX1R antag-2 78 | OX1R HTRF conf 56 | CHO-K1 HTRF cnt inactive
CN(C)C(=O)c1ccc2c(c1[N+](=O)[O-])C(=O)c1ccccc1C2=O	OX1R antag-2 93 | OX1R HTRF conf 58 | CHO-K1 HTRF cnt 55
Cc1cccn2c(=O)c(C=C(C#N)C#N)c(N3CCN(c4cccc(Cl)c4)CC3)nc12	none (no result: TRPN1 ag, TRPML3 agonist)
Cc1nnc(NC(=O)Cn2nc(C)c3ccccc3c2=O)s1	none
CC(=O)c1ccc(OCc2cc(C(=O)N(C)Cc3nc4c(C)cccc4[nH]3)no2)cc1	none (no result: TRPN1 ag, TRPML3 agonist)
Cc1cc(-n2c(=O)c(C#N)cc3c(=O)n4ccccc4nc32)no1	OX1R antag-2 128 | OX1R HTRF conf inactive | CHO-K1 HTRF cnt 75
CNc1nc(N2CCc3ccccc32)ncc1F	OX1R antag-2 89 | OX1R HTRF conf 83 | CHO-K1 HTRF cnt inactive
Cc1ccc(N2CC(C(=O)Nc3ccc(S(=O)(=O)Nc4ncccn4)cc3)CC2=O)cc1C (stereo not given)	none (no result: TRPN1 ag, TRPML3 agonist)
